From PubChem BioAssay AID692 (The Scripps Research Institute Molecular Screening Center, 2007)
pEC50: −log10 of the molar value. The source made the active and inactive calls.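 How the source made its calls: active means EC50 at or below a set limit; inactive means the rest.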

Target: Steroidogenic factor 1 (Homo sapiens) (UniProt Q13285)
Experiment: SF-1 activators, concentration-response, dose response, cell-based, CHO-K1, Gal4-SF-1 LBD, luciferase luminescence (AID 692)
Details: CHO-K1 Gal4-SF1 LBD luciferase reporter, activation
Outline: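 Assay system: CHO-K1 Gal4–SF-1 LBD luciferase reporter cells; Doses: 10 points, 1:3 steps, up to 100 µM; Incubation: compound exposure of cells 20 h at 37 °C; Technique: luminescence; Read-out: % activation vs DMSO/mock-transfected cells, EC50 from four-parameter sigmoidal fit; Benchmarks: DMSO-treated transfected cells and mock-transfected background; Replication: triplicate.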

Steroidogenic factor 1 (Homo sapiens), sequence (Q13285 whole entry, looked up, the tested form may be a part): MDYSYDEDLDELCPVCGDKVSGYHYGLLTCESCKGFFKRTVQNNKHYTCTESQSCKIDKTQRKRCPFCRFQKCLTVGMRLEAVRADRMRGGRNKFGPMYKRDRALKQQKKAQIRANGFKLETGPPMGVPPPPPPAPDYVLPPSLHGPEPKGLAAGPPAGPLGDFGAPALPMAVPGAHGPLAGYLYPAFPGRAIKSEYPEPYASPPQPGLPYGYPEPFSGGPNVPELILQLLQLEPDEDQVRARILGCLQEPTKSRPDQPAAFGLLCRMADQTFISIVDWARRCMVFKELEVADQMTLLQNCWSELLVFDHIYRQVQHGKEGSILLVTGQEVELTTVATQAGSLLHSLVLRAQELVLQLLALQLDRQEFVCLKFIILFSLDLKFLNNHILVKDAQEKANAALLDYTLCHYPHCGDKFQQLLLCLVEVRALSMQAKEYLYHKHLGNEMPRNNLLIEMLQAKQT

| EC50 | pEC50 | Structure (SMILES) |
| --- | --- | --- |
| inactive | – | COc1cc(C2C3C(=O)N(c4ccccc4)C(=O)C3ON2c2ccccc2)ccc1O (stereo not drawn) |
| – | 5.54 | C/C(N)=C(/C#N)C(=O)CSc1ccc2c(c1)OCCO2 |
| – | 5.44 | Cc1ccc(C2/C(=C(\O)c3cnn(-c4ccccc4)c3C)C(=O)C(=O)N2CCN(C)C)o1 (stereo not drawn) |
| – | 5.57 | COC(=O)c1ccc(/C(O)=C(\C#N)c2nc3ccccc3s2)cc1 |
| – | 6.40 | COc1ccc(C(=O)/C=C/Nc2cccc(C)n2)cc1OC |
| – | 5.42 | O=C1CCCC(O)=C1C=Nc1ccc(O)cc1 |
| – | 5.17 | CC1(C)CC(=O)C(C=Nc2ccccc2)=C(O)C1 |
| > 11 µM (inactive) | – | CC1(C)CC(=O)C(C=Nc2ccc3[nH]ncc3c2)=C(O)C1 |
